Measured values taken from ChEMBL document CHEMBL1641579, “Synthesis and biological evaluation of 7-substituted-1-(3-bromophenylamino)isoquinoline-4-carbonitriles as inhibitors of myosin light chain kinase and epidermal growth factor receptor” (Bioorg Med Chem, 2011).

Tests used:
[1] = target: Fibroblast growth factor receptor 1 (Homo sapiens) (UniProt P11362); assay: Inhibition of FGFR1 assessed as residual activity at 10 uM
Outline: (§1)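 Kinase panel screen run as a radioactive activity assay at single compound concentration. Score reported as percent activity remaining relative to DMSO controls (100%).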

[2] = target: Casein kinase I isoform alpha (Homo sapiens) (UniProt P48729); assay: Inhibition of CK1 assessed as residual activity at 10 uM; outline: as §1
[3] = target: T1, MAP/microtubule affinity-regulating kinase 4 (Homo sapiens) (UniProt Q96L34); assay: Inhibition of MARK4 assessed as residual activity at 10 uM; outline: as §1
T1 sequence (whole entry): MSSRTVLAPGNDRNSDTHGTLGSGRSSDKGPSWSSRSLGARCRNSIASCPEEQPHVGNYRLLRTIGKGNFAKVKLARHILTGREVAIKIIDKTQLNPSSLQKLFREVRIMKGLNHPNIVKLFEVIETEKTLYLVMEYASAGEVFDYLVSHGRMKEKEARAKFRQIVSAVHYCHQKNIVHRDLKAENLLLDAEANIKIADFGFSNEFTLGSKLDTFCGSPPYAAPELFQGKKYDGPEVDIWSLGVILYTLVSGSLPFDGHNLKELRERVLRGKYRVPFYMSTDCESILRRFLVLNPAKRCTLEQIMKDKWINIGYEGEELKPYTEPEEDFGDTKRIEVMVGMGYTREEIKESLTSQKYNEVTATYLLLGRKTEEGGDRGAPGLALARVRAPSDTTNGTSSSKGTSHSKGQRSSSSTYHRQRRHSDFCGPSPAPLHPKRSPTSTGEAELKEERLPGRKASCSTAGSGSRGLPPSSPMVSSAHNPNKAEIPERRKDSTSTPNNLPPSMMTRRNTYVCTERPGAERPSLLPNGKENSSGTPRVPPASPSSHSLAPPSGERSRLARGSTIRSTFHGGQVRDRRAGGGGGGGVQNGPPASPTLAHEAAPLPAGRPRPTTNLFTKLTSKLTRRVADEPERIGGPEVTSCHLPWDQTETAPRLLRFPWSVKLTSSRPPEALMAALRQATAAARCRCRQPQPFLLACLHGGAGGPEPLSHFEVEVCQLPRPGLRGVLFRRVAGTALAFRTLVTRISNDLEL

[4] = Inhibition of AMPK assessed as residual activity at 10 uM; outline: as §1
[5] = target: Receptor-interacting serine/threonine-protein kinase 2 (Homo sapiens) (UniProt O43353); assay: Inhibition of RIPK2 assessed as residual activity at 10 uM
Outline: (§2)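 Panel screen by radioactive kinase assay at a single inhibitor concentration. Score is the percent activity remaining relative to DMSO controls (100%).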

[6] = Inhibition of VEGFR assessed as residual activity at 10 uM; outline: as §2
[7] = target: T2, Serine/threonine-protein kinase Chk1 (Homo sapiens) (UniProt O14757); assay: Inhibition of CHK1 assessed as residual activity at 10 uM; outline: as §1
T2 sequence (whole entry): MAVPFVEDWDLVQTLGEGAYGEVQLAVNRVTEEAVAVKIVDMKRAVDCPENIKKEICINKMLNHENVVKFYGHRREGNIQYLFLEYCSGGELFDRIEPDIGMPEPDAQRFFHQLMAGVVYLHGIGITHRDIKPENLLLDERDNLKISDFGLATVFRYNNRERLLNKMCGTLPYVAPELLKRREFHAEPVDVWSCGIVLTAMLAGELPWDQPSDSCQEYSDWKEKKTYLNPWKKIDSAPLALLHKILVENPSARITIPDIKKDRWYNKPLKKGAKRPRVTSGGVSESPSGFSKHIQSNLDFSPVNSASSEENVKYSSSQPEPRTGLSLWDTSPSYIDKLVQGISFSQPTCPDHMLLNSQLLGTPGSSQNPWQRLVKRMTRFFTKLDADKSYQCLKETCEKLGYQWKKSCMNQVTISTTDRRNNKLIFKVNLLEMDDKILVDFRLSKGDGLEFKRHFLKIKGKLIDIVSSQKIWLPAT

[8] = target: T3, Serine/threonine-protein kinase 3 (Homo sapiens) (UniProt Q13188); assay: Inhibition of MST2 assessed as residual activity at 10 uM; outline: as §2
T3 sequence (whole entry): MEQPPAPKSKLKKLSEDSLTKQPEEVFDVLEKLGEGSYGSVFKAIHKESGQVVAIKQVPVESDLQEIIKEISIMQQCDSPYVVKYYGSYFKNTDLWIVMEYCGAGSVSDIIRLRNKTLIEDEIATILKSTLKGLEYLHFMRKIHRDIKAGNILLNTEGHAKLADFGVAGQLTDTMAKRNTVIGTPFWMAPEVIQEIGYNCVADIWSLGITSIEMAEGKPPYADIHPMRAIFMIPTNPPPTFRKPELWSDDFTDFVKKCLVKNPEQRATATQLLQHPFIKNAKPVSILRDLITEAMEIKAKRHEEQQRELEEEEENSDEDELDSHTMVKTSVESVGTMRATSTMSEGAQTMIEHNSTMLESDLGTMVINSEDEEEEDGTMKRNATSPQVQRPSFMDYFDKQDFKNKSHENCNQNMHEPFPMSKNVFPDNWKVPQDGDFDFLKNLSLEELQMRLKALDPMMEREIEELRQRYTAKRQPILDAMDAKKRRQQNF

[9] = target: Myosin light chain kinase, smooth muscle (Homo sapiens, UniProt Q15746); assay: Inhibition of smMLCK assessed as residual activity at 10 uM; outline: as §2
[10] = target: T4, Dual specificity tyrosine-phosphorylation-regulated kinase 2 (Homo sapiens) (UniProt Q92630); assay: Inhibition of DYRK2 assessed as residual activity at 10 uM; outline: as §1
T4 sequence (whole entry): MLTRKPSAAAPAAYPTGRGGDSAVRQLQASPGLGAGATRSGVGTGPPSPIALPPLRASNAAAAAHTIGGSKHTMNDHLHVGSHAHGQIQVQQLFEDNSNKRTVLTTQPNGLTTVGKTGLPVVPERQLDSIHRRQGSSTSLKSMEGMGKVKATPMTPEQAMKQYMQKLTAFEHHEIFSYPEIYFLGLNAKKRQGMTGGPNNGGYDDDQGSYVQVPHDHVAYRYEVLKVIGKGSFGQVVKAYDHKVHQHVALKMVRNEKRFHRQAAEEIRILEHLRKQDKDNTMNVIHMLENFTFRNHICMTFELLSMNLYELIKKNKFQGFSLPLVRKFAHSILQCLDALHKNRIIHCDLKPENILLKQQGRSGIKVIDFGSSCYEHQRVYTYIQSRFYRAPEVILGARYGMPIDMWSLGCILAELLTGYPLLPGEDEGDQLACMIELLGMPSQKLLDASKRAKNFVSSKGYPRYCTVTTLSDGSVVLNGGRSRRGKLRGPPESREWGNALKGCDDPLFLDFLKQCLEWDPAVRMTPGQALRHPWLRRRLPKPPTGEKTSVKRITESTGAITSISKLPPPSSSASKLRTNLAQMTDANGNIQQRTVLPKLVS

Chain of Receptor-interacting serine/threonine-protein kinase 2 (Homo sapiens) (O43353 whole entry): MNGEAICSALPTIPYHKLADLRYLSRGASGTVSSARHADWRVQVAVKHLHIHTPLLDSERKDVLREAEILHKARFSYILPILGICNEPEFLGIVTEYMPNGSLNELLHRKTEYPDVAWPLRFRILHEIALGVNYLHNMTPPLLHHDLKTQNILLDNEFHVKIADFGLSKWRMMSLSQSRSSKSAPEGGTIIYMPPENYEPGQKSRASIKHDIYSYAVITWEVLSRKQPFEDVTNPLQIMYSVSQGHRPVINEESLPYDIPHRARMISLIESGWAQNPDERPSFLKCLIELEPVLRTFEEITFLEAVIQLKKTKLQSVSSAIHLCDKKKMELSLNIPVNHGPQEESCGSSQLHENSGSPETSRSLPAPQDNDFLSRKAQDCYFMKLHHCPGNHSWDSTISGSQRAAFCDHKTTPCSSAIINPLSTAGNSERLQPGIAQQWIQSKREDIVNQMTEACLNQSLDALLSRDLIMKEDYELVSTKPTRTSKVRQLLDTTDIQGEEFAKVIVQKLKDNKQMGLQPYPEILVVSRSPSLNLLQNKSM
Chain of Fibroblast growth factor receptor 1 (Homo sapiens) (P11362 22-822 limits assumed): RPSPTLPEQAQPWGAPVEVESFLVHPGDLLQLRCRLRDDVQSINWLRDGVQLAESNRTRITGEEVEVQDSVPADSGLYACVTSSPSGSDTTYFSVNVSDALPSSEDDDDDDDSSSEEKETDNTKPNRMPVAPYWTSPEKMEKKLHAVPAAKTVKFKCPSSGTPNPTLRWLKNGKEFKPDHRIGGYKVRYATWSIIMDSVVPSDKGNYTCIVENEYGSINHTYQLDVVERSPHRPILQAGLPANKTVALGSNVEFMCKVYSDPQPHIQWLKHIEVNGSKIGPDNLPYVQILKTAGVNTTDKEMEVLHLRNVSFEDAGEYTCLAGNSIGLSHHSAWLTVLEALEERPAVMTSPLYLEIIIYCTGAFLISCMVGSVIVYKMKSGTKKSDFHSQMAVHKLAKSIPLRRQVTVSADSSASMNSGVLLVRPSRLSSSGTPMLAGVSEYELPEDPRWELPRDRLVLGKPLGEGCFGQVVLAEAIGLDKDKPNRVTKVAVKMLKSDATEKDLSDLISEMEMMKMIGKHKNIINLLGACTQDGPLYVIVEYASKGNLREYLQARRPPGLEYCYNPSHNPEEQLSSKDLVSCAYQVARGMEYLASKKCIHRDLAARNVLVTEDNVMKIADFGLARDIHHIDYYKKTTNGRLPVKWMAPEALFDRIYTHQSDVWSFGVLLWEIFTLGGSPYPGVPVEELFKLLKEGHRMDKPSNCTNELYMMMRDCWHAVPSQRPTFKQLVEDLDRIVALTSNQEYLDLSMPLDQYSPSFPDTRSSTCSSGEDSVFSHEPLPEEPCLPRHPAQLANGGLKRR
Chain of Casein kinase I isoform alpha (Homo sapiens) (P48729 2-337 limits assumed): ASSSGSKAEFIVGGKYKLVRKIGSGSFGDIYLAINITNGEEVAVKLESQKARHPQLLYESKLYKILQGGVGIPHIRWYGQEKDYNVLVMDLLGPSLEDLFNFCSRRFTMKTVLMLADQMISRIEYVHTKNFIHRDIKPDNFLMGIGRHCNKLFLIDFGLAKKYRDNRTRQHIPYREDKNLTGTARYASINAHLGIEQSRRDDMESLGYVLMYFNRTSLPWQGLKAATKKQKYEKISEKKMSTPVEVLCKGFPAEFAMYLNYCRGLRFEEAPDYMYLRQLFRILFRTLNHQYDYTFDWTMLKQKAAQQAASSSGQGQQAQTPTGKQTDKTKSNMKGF
Chain of Myosin light chain kinase, smooth muscle (Q15746 whole entry): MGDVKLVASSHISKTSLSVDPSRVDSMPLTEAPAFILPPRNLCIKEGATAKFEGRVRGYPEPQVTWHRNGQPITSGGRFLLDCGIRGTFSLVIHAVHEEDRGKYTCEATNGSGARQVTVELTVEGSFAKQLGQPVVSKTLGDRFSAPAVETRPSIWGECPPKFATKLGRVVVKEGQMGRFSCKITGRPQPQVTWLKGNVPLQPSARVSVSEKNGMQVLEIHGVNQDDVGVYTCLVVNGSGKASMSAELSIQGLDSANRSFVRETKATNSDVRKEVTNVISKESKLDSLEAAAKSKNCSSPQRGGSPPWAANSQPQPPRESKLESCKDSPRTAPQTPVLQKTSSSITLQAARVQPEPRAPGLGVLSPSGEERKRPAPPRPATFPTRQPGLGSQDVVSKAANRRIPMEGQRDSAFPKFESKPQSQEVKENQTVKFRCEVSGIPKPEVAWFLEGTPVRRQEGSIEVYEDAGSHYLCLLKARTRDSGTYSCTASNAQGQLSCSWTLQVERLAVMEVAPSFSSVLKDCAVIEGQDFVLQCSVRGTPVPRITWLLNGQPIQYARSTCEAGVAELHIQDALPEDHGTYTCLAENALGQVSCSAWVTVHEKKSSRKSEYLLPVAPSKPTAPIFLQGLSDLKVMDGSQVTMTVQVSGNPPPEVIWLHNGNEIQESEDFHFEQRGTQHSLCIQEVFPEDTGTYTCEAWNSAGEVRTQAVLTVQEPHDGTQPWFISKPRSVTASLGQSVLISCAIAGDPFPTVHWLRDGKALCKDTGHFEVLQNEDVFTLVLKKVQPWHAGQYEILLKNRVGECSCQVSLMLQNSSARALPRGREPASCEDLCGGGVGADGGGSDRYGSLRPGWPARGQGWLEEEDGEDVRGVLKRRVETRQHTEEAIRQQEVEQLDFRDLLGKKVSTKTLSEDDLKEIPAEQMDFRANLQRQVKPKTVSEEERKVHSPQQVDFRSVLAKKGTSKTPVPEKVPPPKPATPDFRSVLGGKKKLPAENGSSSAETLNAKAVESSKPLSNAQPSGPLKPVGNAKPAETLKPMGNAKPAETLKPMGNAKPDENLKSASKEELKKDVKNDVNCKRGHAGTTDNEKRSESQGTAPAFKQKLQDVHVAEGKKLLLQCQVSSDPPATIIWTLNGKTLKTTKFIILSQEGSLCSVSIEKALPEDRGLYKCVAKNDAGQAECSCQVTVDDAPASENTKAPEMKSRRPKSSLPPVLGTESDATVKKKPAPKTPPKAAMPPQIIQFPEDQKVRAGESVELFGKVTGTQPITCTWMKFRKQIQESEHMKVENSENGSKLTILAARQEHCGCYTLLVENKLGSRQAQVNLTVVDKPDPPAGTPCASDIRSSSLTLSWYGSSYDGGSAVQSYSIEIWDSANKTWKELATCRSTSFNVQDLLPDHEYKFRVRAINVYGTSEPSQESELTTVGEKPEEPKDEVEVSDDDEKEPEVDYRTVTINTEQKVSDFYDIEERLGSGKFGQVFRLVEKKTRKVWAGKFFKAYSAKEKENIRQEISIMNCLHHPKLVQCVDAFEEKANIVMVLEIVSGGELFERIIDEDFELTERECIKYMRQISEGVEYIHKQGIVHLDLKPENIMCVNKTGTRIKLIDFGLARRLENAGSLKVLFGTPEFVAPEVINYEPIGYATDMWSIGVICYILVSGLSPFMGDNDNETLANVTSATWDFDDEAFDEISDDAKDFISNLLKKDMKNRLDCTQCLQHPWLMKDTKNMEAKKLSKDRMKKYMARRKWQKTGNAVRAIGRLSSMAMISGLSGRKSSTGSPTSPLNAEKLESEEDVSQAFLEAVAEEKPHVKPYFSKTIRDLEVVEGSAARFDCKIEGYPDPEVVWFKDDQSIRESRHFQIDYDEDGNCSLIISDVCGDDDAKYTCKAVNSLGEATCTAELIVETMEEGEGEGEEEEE

| Activity [1] | Activity [2] | Activity [3] | Activity [4] | Activity [5] | Activity [6] | Activity [7] | Activity [8] | Activity [9] | Activity [10] | SMILES |
| --- | --- | --- | --- | --- | --- | --- | --- | --- | --- | --- |
| 51% | 88% | 82% | 86% | 79% | 74% | 75% | 82% | 33% | 68% | CN(C)C/C=C/C(=O)Nc1ccc2c(C#N)cnc(Nc3cccc(Br)c3)c2c1 |
| 100% | 100% | 100% | 77% | 66% | 88% | 68% | 86% | 9% | 83% | CN1CCN(CCC(=O)Nc2ccc3c(C#N)cnc(Nc4cccc(Br)c4)c3c2)CC1 |
| 99% | 100% | 100% | 79% | 82% | 87% | 84% | 99% | 11% | 70% | CN(C)CCCC(=O)Nc1ccc2c(C#N)cnc(Nc3cccc(Br)c3)c2c1 |
